Compound activity: PubChem, Sanford-Burnham Center for Chemical Genomics
Apaf1 activ = activates human Apaf-1 apoptosome; Apaf-1 apoptosome caspase-3 activation, DEVD-Rh110 fluorescence; stronger effect = lower value; 330,000 tested, 0.31% active; O14727; activity change, negative = activation, % at 20 µM;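 active = activity change at or below -40% at 20 µM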
Target sequence (O14727 whole entry, looked up): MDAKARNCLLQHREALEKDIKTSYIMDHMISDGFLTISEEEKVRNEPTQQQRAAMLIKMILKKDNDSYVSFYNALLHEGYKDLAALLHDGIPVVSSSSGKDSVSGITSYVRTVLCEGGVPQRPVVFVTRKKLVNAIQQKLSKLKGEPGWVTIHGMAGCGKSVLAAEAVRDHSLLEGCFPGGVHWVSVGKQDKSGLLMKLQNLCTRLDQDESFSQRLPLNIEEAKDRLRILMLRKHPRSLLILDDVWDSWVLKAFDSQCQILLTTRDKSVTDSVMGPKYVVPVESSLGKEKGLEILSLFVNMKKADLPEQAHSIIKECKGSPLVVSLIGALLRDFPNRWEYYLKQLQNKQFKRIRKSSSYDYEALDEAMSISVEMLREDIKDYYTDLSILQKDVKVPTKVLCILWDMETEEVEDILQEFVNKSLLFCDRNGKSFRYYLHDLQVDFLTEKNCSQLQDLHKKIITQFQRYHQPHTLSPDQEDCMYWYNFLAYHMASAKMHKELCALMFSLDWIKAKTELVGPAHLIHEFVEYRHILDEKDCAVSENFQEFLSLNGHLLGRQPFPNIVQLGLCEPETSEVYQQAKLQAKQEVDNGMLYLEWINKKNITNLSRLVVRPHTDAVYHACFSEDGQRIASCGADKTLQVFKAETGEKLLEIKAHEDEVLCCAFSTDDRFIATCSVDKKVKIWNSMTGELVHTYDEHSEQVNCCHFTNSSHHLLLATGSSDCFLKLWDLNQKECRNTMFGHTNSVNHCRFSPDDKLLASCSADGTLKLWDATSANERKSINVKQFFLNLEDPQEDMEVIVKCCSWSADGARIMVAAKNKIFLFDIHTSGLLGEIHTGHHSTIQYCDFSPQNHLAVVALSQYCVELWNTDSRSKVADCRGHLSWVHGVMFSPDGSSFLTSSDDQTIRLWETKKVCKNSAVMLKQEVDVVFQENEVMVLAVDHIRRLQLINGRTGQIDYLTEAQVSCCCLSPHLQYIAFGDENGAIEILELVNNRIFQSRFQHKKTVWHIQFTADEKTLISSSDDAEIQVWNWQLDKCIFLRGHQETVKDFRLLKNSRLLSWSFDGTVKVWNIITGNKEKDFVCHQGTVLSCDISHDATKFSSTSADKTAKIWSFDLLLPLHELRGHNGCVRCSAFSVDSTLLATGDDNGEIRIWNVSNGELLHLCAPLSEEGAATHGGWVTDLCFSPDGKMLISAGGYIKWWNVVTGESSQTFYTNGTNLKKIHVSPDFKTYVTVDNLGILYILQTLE
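System: Reconstituted apoptosome of Apaf-1, cytochrome c, caspase-9, procaspase-3 | Reagent: dATP, cytochrome c, and (Z-DEVD)2-Rh110 caspase-3 substrate | Times: 30 min compound preincubation and 50 min reaction, both room temperature | Detection: Caspase-3-released Rh110 fluorescence, 540 nm emission, 480 nm excitation | Measure: Caspase-3 activity via Apaf-1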
Rh110 act interf = Rh110 signal interference in Apaf-1 activator counter-screen; AID 504616; Rh110 fluorescence interference, quenched caspase reaction, Ex480/Em540; fluorescence interference (activity change), % at 20 µM, hits read low; shares compounds with Apaf1 activ; 980 tested, under 10 active;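 active = mean activity change at or below -40% when tested at 20 µM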
Apaf-1 act conf2 = confirmation of human Apaf-1 activators | shares compounds with Apaf1 activ | reconstituted apoptosome caspase-3 activity, DEVD-Rh110 fluorescence; stronger effect = lower value | activity change, negative = activation, % at 20 µM | 980 tested, 5% active | AID 504617;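 active = mean activity change at or below -40%, meaning activation of 40% or more, at 20 µM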
Each line names hits and unclear results; the compound was inactive in the other large screens (follow-up assays come after a bar, where shown). A selection follows.

CN1CCN(C2Cc3cc(F)ccc3Sc3ccc(Cl)cc32)CC1 (stereo unspecified)	Apaf1 activ -77.7 | Rh110 act interf inactive | Apaf-1 act conf2 inactive
C#CCOCCOCCOCCNc1nc(N2CCN(C(=O)CCCCCCCCCCNC(=O)[C@H]([C@@H](C)CC)n3cc(CCCCN=C(N)N)nn3)CC2)nc(N2CCN(C(=O)CCCCCCCCCCNC(=O)[C@H]([C@@H](C)CC)n3cc(CCCCN=C(N)N)nn3)CC2)n1	none
Cc1[nH]n(-c2ccccc2)c(=O)c1C(c1ccc(O)c([N+](=O)[O-])c1)c1c(C)[nH]n(-c2ccccc2)c1=O	none
Cn1c(=O)c2cc(NCc3ccccc3)nnc2n(C)c1=O	none
CC1(C)Cc2cccc(OCC(=O)N3CCN(c4cccc(C(F)(F)F)c4)CC3)c2O1	none
CC(=O)c1ccc2c(c1)c(C#N)c1ccccc1[n+]2[O-]	none
CC(C)C[C@@H]1CN=C(N)N1C[C@@H]1CCCN1C[C@@H](C(C)C)N1C[C@@H](Cc2ccccc2)N(CCc2ccc(Cl)c(Cl)c2)C1=N	none
O=C(CNc1cccc2ccccc12)N/N=C/c1ccccn1	none
CCC(C)c1ccccc1NC(=O)COC(=O)c1ccc2[nH]c3c(c2c1)CCCC3 (stereo unspecified)	Apaf1 activ -169.7 | Rh110 act interf inactive | Apaf-1 act conf2 inactive
O=C1C(=O)c2c(C(=O)c3ccccc3)coc2-c2ccccc21	none
Cc1ccc2c(c1)C(O)(C1COC(C)(C)CC1=O)C(=O)N2C (stereo unspecified)	Apaf1 activ -573.3 | Rh110 act interf inactive | Apaf-1 act conf2 inactive
CN1CCC[C@@H]1CCNC(=O)c1c(-c2ccc3c(c2)OCO3)noc1-c1ccsc1	none
CCC1(c2ccccc2)NC(=O)N(CC(=O)Nc2cc(Cl)ccc2N2CCN(C)CC2)C1=O (stereo unspecified)	none
Cc1[nH]n(-c2ccc([N+](=O)[O-])cc2)c(=O)c1/C=N/N1CCOCC1	none
Cc1nn(Cc2ccc(F)cc2)c(Cl)c1/C=N/NC(=O)c1cccnc1	Apaf1 activ -49 | Rh110 act interf inactive | Apaf-1 act conf2 inactive
C=C(C)C(=O)Nc1cccc(C2=NOC3(C2)C[C@H](C(N)=O)N(C(=O)CC#N)C3)c1 (stereo partly specified)	Apaf1 activ -166
CC[C@H](C)Cc1cn([C@@H](CCCCN)C(=O)NCCCCCCCCCCC(=O)N2CCNCC2)nn1	none
CCc1ccc(S(=O)(=O)/N=C2\C=C(Nc3ccc(C(=O)O)cc3)C(=O)c3ccccc32)cc1	none
O=C(Cc1cc(=O)[nH][nH]1)N/N=C/c1cccc(Cl)c1Cl	none
COc1ccccc1C(CNC(=O)c1cccc(S(=O)(=O)Nc2ccc(C)cc2)c1)N(C)C (stereo unspecified)	none
Cc1ccc(NC(=O)N2CCCC2C(=O)Nc2ccc3c(c2)OCCO3)cc1 (stereo unspecified)	Apaf1 activ -83 | Rh110 act interf inactive | Apaf-1 act conf2 inactive
CCOC(=O)c1nn(-c2ccccc2)c(=O)c2c(N)scc12	none
COc1ccccc1/C=N/Nc1cc(N(C)C)nc(N(C)C)n1	none
O=c1[nH]c(N2CCOCC2)cc2ccccc12	none
c1ccc(CNc2nc(NCc3ccccc3)c3ccccc3n2)cc1	none
C=CCNc1oc(-c2ccc(OCC)cc2)nc1C#N	Apaf1 activ -52 | Rh110 act interf inactive | Apaf-1 act conf2 inactive
Cc1ccc(C)c(-n2ccnc2SCC(=O)O)c1	Apaf1 activ -465 | Rh110 act interf inactive | Apaf-1 act conf2 inactive
CCOc1ccccc1OCCC(=O)NNC(=O)Cn1nc(C)cc1C	Apaf1 activ -81 | Rh110 act interf inactive | Apaf-1 act conf2 inactive
Cc1cc(/C=C\c2ccc3cc(N(C)C)ccc3[n+]2C)c(C)n1-c1ccccc1	none
COc1ccc2c(c1)c(/C=N/Nc1nc3ccccc3[nH]1)c(C)n2C	none
Cc1ccc(NC(=O)CN(C)C(=O)c2ccc3[nH]c4c(c3c2)CC(C)CC4)cc1 (stereo unspecified)	none
COc1ccc(Cn2c(N)c(C#N)c3nc4ccccc4nc32)cc1OC	none
C=CCn1c(SCC(=O)Nc2sccc2C(N)=O)nc2sc(CC)cc2c1=O	none
CCNC1=C(Cl)C(=O)c2ccccc2C1=O	none
CCC/C(=C1/c2ccccc2C(=O)N1c1ccccc1)c1cnc(OC)nc1	none
Nc1ccccc1C(=O)Nc1cccc2ccccc12	Apaf1 activ -114 | Rh110 act interf inactive | Apaf-1 act conf2 inactive
COc1ccc(-c2cn(Cc3ccc4ccccc4c3)nn2)cc1	Apaf1 activ -123 | Rh110 act interf inactive | Apaf-1 act conf2 inactive
O=C(N/N=C/c1ccc(OC(=O)c2ccccc2)cc1)c1ccc(CN2CCOCC2)cc1	Apaf1 activ -67.9 | Rh110 act interf inactive | Apaf-1 act conf2 inactive
CC(=O)NC1N=C(C)N(c2ccccc2)C1=O (stereo unspecified)	none
O=C(O)CCCNc1cc(N2CCN(C(=O)c3ccco3)CC2)c2noc3c2c1C(=O)c1ccccc1-3	none
COc1ccc(C(=O)NCC23C=CC(O2)C2C(=O)N(Cc4ccccc4)C(=O)C23)cc1 (stereo unspecified)	Apaf1 activ -75 | Rh110 act interf inactive | Apaf-1 act conf2 inactive
CCC(COC(=O)c1ccccc1)Oc1cc(NCc2ccccc2)c2ncn(C(C)C)c2c1 (stereo unspecified)	none
O=C(NCCCn1ccnc1)c1cn(Cc2ccc(F)cc2)nn1	Apaf1 activ -41.0 | Rh110 act interf inactive | Apaf-1 act conf2 inactive
Oc1ccc(-c2csc(-c3c[nH]c4ccccc34)n2)c(O)c1	Apaf1 activ -275.9 | Rh110 act interf inactive | Apaf-1 act conf2 inactive
CCCCNc1c(-c2ccc(SC3CCCCC3)cc2)nc2cnccn12	none
Cc1nnc(N/N=C/c2cccc(OCc3ccc(Cl)c(Cl)c3)c2)n1N	none
N#Cc1cn(Cc2ccncc2)c(=O)[nH]c1=O	Apaf1 activ -182 | Rh110 act interf inactive | Apaf-1 act conf2 inactive
O=[N+]([O-])c1cccc(OCc2cn3cccnc3n2)c1	Apaf1 activ -66.0 | Rh110 act interf inactive | Apaf-1 act conf2 inactive
COc1cccc(-c2sc3ccc(OC)cc3c2-c2ccc(OCCN3CCCC3)cc2)c1	none
Cc1cccc(OCc2nc3ccccc3c(=O)n2N)c1	Apaf1 activ -92 | Rh110 act interf inactive | Apaf-1 act conf2 inactive
CC[C@H](C)[C@@H](C(=O)NCCCCCCCCCCC(=O)N1CCN(C(=O)OC(C)(C)C)CC1)n1cc(CCCCN=C(NC(=O)OC(C)(C)C)NC(=O)OC(C)(C)C)nn1	none
O=C(Nc1ccc(N2CCN(C(=O)c3ccccc3F)CC2)cc1)c1cncc(Br)c1	Apaf1 activ -65 | Rh110 act interf inactive | Apaf-1 act conf2 inactive
CCOc1ccc(NC(=S)Nc2cccc3ccccc23)cc1	none
O=C1CC(c2ccccc2)n2ncnc2N1 (stereo unspecified)	Apaf1 activ -347 | Rh110 act interf inactive | Apaf-1 act conf2 inactive
CCOC(=O)c1c(-c2ccc(-c3ccccc3)cc2)csc1NC(=O)CNCCN(C)C	none
NC(=O)c1ccc(N=C2C(=O)Nc3ccc([N+](=O)[O-])cc32)cc1	none
Cc1cc(C)nc(NC(=O)CSc2nc3ccccc3o2)n1	Apaf1 activ -70.8 | Rh110 act interf inactive | Apaf-1 act conf2 inactive
